# PMC7385434 (Science Advances, 2020)
# What was measured:
# tumor growth = settings: sunitinib at a dose of 8.75 mg/kg; cited from earlier work
# HUVECs = experiment: CCK-8 cytotoxicity assay, HUVECs; type: cell-based, human; settings: CCK-8, 24 hours, 10-80 μM, n = 4
# [1] = Safety for blood circulation: platelet activity, thrombin, platelet numbers; type: in vivo, mouse; settings: tumor-bearing mice, i.v. 200 μl, 200 μM, up to 5 days
# Summary of the method: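 Tumor-bearing mice received test nanoparticles (200 μl, 200 μM) i.v. Blood was drawn into 3.8% sodium citrate at 0, 1, 4, 24 and 120 h. Platelet-rich plasma was obtained by mixing blood with an equal volume of 2% paraformaldehyde in PBS for 30 min, then centrifuging at 1000 rpm for 10 min. P-selectin was measured by flow cytometry after 30 min with FITC anti-P-selectin mAb. Thrombin was measured by ELISA; platelet counts by flow cytometry.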
# MCF-7 cells = experiment: CCK-8 cytotoxicity assay, MCF-7 cells; type: cell-based, human; settings: CCK-8, 24 hours, 10-80 μM, n = 4
# [2] = Safety: body weight and H&E of normal tissues during therapy; type: in vivo, mouse
# Summary of the method: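 MDA-MB-231-bearing mice were randomized into three groups of three to four. They received test nanoparticles i.v. (200 μl, 200 μM; 2.4 mg/kg) every other day, with peptide-only NPs and PBS as controls. Body weight and tumor volume were recorded every other day. Normal tissues were fixed overnight in 4% paraformaldehyde/PBS, paraffin-embedded, sectioned, H&E-stained and examined by light microscopy.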
# [3] = Particle size and morphology by TEM and DLS; type: physicochemical
# Summary of the method: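 Nanoparticles were formed by quick injection of a 4.0 mM DMSO peptide stock into water (0.5:99.5 v/v), giving 20 μM. They were incubated with CD105 (0.25 μg/ml) for 0, 4 and 8 h, with BSA or no protein as controls. TEM: drops sat on copper mesh 15 min, were blotted, stained 15 min with uranyl acetate, water-washed, air-dried and imaged at 200 kV. DLS was run at 0 and 8 h.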
# [4] = system: MDA-MB-231 xenografted tumor; experiment: Blood oxygen saturation; type: in vivo, mouse; settings: 4 hours after i.v. injection, 200 μl, 200 μM; n = 30 slices
# Summary of the method: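 MDA-MB-231 tumor-bearing BALB/c mice were anesthetized with isoflurane in a glass box. Test nanoparticles (200 μl, 200 μM) were given i.v.; peptide-only NPs and PBS (200 μl) served as controls. Multispectral optoacoustic tomography read Hb at 715 nm and HbO2 at 850 nm before and 4 h after injection. 3D maps were built from 30 2D slices at 0.1 mm steps. Data are means ± SD; unpaired two-tailed t test.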
# MDA-MB-231 tumor = experiment: In vivo and ex vivo fluorescence imaging of tumor accumulation and retention; parameters: species or system mouse; settings: 200 μM, n = 3
# Summary of the method: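 MDA-MB-231-bearing BALB/c nude mice received test nanoparticles (200 μl, 200 μM) i.v.; peptide-only NPs and PBS served as controls. Whole-body fluorescence (ex 500 nm, em 520 nm) was imaged at 4, 12, 24, 48 and 72 h. At 72 h, heart, liver, spleen, lung, kidney and tumor were excised for ex vivo fluorescence imaging. Groups had three to four mice.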
# [5] = in vivo fluorescence at 4, 12, 24, 48, 72 hours after i.v. 200 μl
molecule,measurement,setting,value
CCN(CC)CCNC(=O)c1c(C)[nH]c(/C=C2\C(=O)Nc3ccc(F)cc32)c1C [sunitinib],tumor growth inhibition,tumor growth,32%
BP-FFVLK-AHKHVHHVPVRL [pNPs],concentration showing good biocompatibility (cell viability),HUVECs,below 50 μM
same,change in plasma thrombin generation,[1]; ELISA,did not induce obvious changes
same,change in circulating platelet numbers,[1]; flow cytometry,did not induce obvious changes
same,change in platelet activity (P-selectin-positive platelets),[1]; flow cytometry,did not induce obvious changes
same,concentration showing good biocompatibility (cell viability),MCF-7 cells,below 50 μM
same,acute systemic toxicity by body weight,"[2]; i.v. 200 μM, 200 μl every other day, body weight every other day",did not induce acute systematic toxicity
same,"cell necrosis in other (non-tumor) tissues, H&E",[2]; tissues harvested 15 d after treatment,not observed
same,size during incubation with CD105 (TEM),"[3]; 20 μM with CD105 0.25 μg/ml in water, pNPs at start, apNFs at 4 hours",30.6 ± 7.1 nm
same,size by DLS before incubation with CD105,"[3]; 20 μM, 0 hours, multidisperse after CD105 incubation 8 hours",31.6 nm
same,diameter (TEM and DLS),"[3]; 20 μM, H2O:DMSO = 99.5:0.5 v/v, freshly prepared",23.1 ± 5.8 nm
same,stability of nanoparticles in water,"[3]; 20 μM, water with 0.5% DMSO, without CD105, 0 and 8 h, CD, FT-IR, TEM",stable
same,diameter after incubation with BSA in place of CD105,"[3]; bovine serum albumin replacing CD105, remained particulate",29.5 ± 5.3 nm
same,decrease in sO2 in tumors compared with before injection,[4],33.8%
same,persistence of fluorescence in tumor,MDA-MB-231 tumor; [5],72 h
same,time up to which artificial clots continuously accumulated in tumor,MDA-MB-231 tumor; [5],24 h
BP-AHKHVHHVPVRL [BA NPs],tumor fluorescence at 72 hours,MDA-MB-231 tumor; in vivo fluorescence after i.v. 200 μl,almost disappeared
